# According to ChEMBL document CHEMBL3351600, “Sulfur, selenium and tellurium pseudopeptides: synthesis and biological evaluation” (Bioorg Med Chem, 2014):
# How the values were obtained:
# [1] = Growth inhibition of human UACC62 cells after 48 hrs; type: functional; details: UACC-62, 48 h
# Outline: (§1)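 Run by the NCI 58-cell-line screen under its standard cytotoxicity protocol. Compounds were first tested at a single dose, then at five doses. Cells were exposed to compound for 48 h.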
# [2] = Lipophilicity, log K of the compound by HPLC analysis
# [3] = Growth inhibition of human HCT15 cells after 48 hrs; type: functional; details: HCT-15, 48 h
# Outline: (§2)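 NCI-60 human tumour cell line panel screen run at the US National Cancer Institute under its standard cytotoxicity protocol. It covers leukaemia, NSCLC, colon, CNS, melanoma, ovarian, renal, prostate and breast lines. An initial single-dose test was followed by five-dose testing with 48 h compound exposure.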
# HL-60(TB) = assay: Growth inhibition of human HL-60(TB) cells after 48 hrs; type: functional; details: HL-60, 48 h; outline: as §2
# [4] = Growth inhibition of human COLO205 cells after 48 hrs; type: functional; details: COLO 205, 48 h; outline: as §2
# SN12C = assay: Growth inhibition of human SN12C cells after 48 hrs; type: functional; outline: as §1
# [5] = Growth inhibition of human UACC257 cells after 48 hrs; type: functional; details: UACC-257, 48 h; outline: as §1
# NCI-H460 = assay: Growth inhibition of human NCI-H460 cells after 48 hrs; type: functional; details: NCI-H460, 48 h, read-out: pLC50 (the source's name) (converted); outline: as §2
# [6] = Cytotoxicity against human fibroblasts assessed as cell viability after 24 hrs incubation by MTT assay; type: cell-based; details: Fibroblast
# Outline: (§3)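 Cell lines came from DSMZ; primary human fibroblasts served as non-cancer controls. Cells were grown in medium with 10% FCS, seeded at 50,000 cells/ml, and grown 2 days at 37 °C, 10% CO2. Serial dilutions were then added for 24 h. MTT (final 0.5 mg/ml) was added for 2 h. Formazan was pelleted, PBS-washed, dissolved in isopropanol/0.4% HCl and read at 590 nm. Two parallel experiments were run. IC50 was taken as the concentration giving 50% of untreated-control absorbance.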
# A549 = assay: Growth inhibition of human A549/ATCC cells after 48 hrs; type: functional; details: A549, 48 h; outline: as §2
# [7] = Growth inhibition of human HCT116 cells after 48 hrs; type: functional; details: HCT-116, 48 h; outline: as §2
# IGROV-1 = assay: Growth inhibition of human IGROV1 cells after 48 hrs; type: functional; details: IGROV-1, 48 h; outline: as §2
# M14 = assay: Growth inhibition of human M14 cells after 48 hrs; type: functional; details: M14, 48 h; outline: as §2
# NCI-H522 = assay: Growth inhibition of human NCI-H522 cells after 48 hrs; type: functional; details: NCI-H522, 48 h; outline: as §2
# Pseudomonas aeruginosa = assay: Antimicrobial activity against Pseudomonas aeruginosa assessed as inhibition at 20 ug/6 mm disk after 1 to 2 days by agar diffusion assay; type: functional
# Outline: (§4)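 Standard agar diffusion: 6-mm paper disks loaded with 20 µg of compound were placed on inoculated plates. Inhibition-zone diameter (mm) was read after 1 and 2 days of growth.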
# [8] = Growth inhibition of human OVCAR3 cells after 48 hrs; type: functional; details: OVCAR-3, 48 h; outline: as §2
# HOP-62 = assay: Growth inhibition of human HOP62 cells after 48 hrs; type: functional; details: HOP-62, 48 h; outline: as §2
# A-431 = assay: Cytotoxicity against human A431 cells assessed as cell viability after 24 hrs incubation by MTT assay; type: functional, cell-based; details: A-431, 24 h; outline: as §3
# K562 = assay: Growth inhibition of human K562 cells after 48 hrs; type: functional; details: K562, 48 h; outline: as §2
# Aspergillus niger = assay: Antimicrobial activity against Aspergillus niger assessed as inhibition at 20 ug/6 mm disk after 1 to 2 days by agar diffusion assay; type: functional; outline: as §4
# MDA-MB-231 = assay: Growth inhibition of human MDA-MB-231 cells after 48 hrs; type: functional; details: MDA-MB-231, 48 h; outline: as §2
# [9] = Growth inhibition of human PC3 cells after 48 hrs; type: functional; details: PC-3, 48 h; outline: as §2
# NCI-H23 = assay: Growth inhibition of human NCI-H23 cells after 48 hrs; type: functional; details: NCI-H23, 48 h, read-out: pLC50 (the source's name) (converted); outline: as §2
# SW-620 = assay: Growth inhibition of human SW620 cells after 48 hrs; type: functional; details: SW-620, 48 h; outline: as §1
# [10] = Growth inhibition of human OVCAR5 cells after 48 hrs; type: functional; details: OVCAR-5, 48 h; outline: as §2
# Mycolicibacterium phlei = assay: Antimicrobial activity against Mycobacterium phlei assessed as inhibition at 20 ug/6 mm disk after 1 to 2 days by agar diffusion assay; type: functional; outline: as §4
# NCI-H322M = assay: Growth inhibition of human NCI-H322M cells after 48 hrs; type: functional; outline: as §2
# Candida albicans = assay: Antimicrobial activity against Candida albicans assessed as inhibition at 20 ug/6 mm disk after 1 to 2 days by agar diffusion assay; type: functional; outline: as §4
# Micrococcus luteus = assay: Antimicrobial activity against Micrococcus luteus assessed as inhibition at 20 ug/6 mm disk after 1 to 2 days by agar diffusion assay; type: functional; outline: as §4
# Klebsiella pneumoniae = assay: Antimicrobial activity against Klebsiella pneumoniae assessed as inhibition at 20 ug/6 mm disk after 1 to 2 days by agar diffusion assay; type: functional; outline: as §4
# U-251 = assay: Growth inhibition of human U251 cells after 48 hrs; type: functional; details: U-251, 48 h, read-out: pLC50 (the source's name) (converted); outline: as §1
# TK-10 = assay: Growth inhibition of human TK10 cells after 48 hrs; type: functional; details: TK-10, 48 h; outline: as §1
# SK-MEL-2 = assay: Growth inhibition of human SK-MEL-2 cells after 48 hrs; type: functional; details: SK-MEL-2, 48 h; outline: as §2
# [11] = read-out: pLC50 (the source's name) (converted)
structure (smiles),measurement,setting,value
COc1ccc(N(CC(=O)NCCC[Te]c2ccccc2)C(=O)CCSC2=C(C)C(=O)c3ccccc3C2=O)cc1,GI50,[1],1.91 µM
same,CC50,[1]; [11],19.1 µM
same,TGI,[1]; read-out: pTGI (converted),4.9 µM
same,log K,[2],-0.54
same,GI50,[3],0.447 µM
same,CC50,[3]; [11],24.5 µM
same,TGI,[3]; read-out: pTGI (converted),2.34 µM
same,GI50,HL-60(TB),2.88 µM
same,CC50,HL-60(TB); [11],> 100 µM
same,TGI,HL-60(TB); read-out: pTGI (converted),6.76 µM
same,Retention_time,,0.938 min
same,GI50,[4],1.86 µM
same,CC50,[4]; [11],6.61 µM
same,TGI,[4]; read-out: pTGI (converted),3.47 µM
same,LC50,SN12C,23.4 µM
same,GI50,[5],2.04 µM
same,CC50,[5]; [11],16.6 µM
same,TGI,[5]; read-out: pTGI (converted),5.01 µM
same,CC50,NCI-H460,4.68 µM
same,IC50,[6],4 µM
same,GI50,A549,0.257 µM
same,CC50,A549; [11],3.47 µM
same,TGI,A549; read-out: pTGI (converted),0.724 µM
same,GI50,[7],0.339 µM
same,CC50,[7]; [11],5.5 µM
same,TGI,[7]; read-out: pTGI (converted),1.29 µM
same,GI50,IGROV-1,0.776 µM
same,CC50,IGROV-1; [11],5.37 µM
same,TGI,IGROV-1; read-out: pTGI (converted),2.19 µM
same,GI50,M14,0.759 µM
same,CC50,M14; [11],5.25 µM
same,TGI,M14; read-out: pTGI (converted),2.14 µM
same,GI50,NCI-H522,1.07 µM
same,CC50,NCI-H522; [11],> 100 µM
same,TGI,NCI-H522; read-out: pTGI (converted),3.39 µM
same,diameter of the inhibition zone (DIZ),Pseudomonas aeruginosa,0 mm
same,GI50,[8],1.17 µM
same,CC50,[8]; [11],5.62 µM
same,TGI,[8]; read-out: pTGI (converted),2.04 µM
same,GI50,HOP-62,0.339 µM
same,CC50,HOP-62; [11],3.8 µM
same,TGI,HOP-62; read-out: pTGI (converted),1 µM
same,IC50,A-431,1 µM
same,GI50,K562,1.95 µM
same,CC50,K562; [11],> 100 µM
same,TGI,K562; read-out: pTGI (converted),5.13 µM
same,diameter of the inhibition zone (DIZ),Aspergillus niger,0 mm
same,GI50,MDA-MB-231,1.23 µM
same,LC50,MDA-MB-231,14.8 µM
same,TGI,MDA-MB-231; read-out: pTGI (converted),3.89 µM
same,LC50,[9],14.8 µM
same,CC50,NCI-H23,20.4 µM
same,GI50,SW-620,1.95 µM
same,CC50,SW-620; [11],45.7 µM
same,TGI,SW-620; read-out: pTGI (converted),5.62 µM
same,GI50,[10],0.631 µM
same,LC50,[10],6.46 µM
same,TGI,[10]; read-out: pTGI (converted),2.24 µM
same,diameter of the inhibition zone (DIZ),Mycolicibacterium phlei,15 mm
same,GI50,NCI-H322M,2.09 µM
same,CC50,NCI-H322M; [11],60.3 µM
same,TGI,NCI-H322M; read-out: pTGI (converted),6.03 µM
same,diameter of the inhibition zone (DIZ),Candida albicans,0 mm
same,diameter of the inhibition zone (DIZ),Micrococcus luteus,8 mm
same,diameter of the inhibition zone (DIZ),Klebsiella pneumoniae,12 mm
same,CC50,U-251,> 100 µM
same,GI50,TK-10,2.82 µM
same,LC50,TK-10,28.8 µM
same,TGI,TK-10; read-out: pTGI (converted),6.92 µM
same,GI50,SK-MEL-2,2.29 µM
same,CC50,SK-MEL-2; [11],14.8 µM
same,TGI,SK-MEL-2; read-out: pTGI (converted),5.01 µM
